Screening results: PubChem BioAssay, several laboratories
Beta apoptosis: beta cell apoptosis inhibition. hit rate 0.8% among 300,000. protection from apoptosis, % (concentration not given with the values). AID 435005. INS-1E cytokine-induced death, ATP luminescence, 48 h; percent of positive-control rescue, neutral wells zero;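 active = Every replicate reaches about 75%, or at least half do and their mean reaches it too, limit read from the data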;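 also: 0% = cytokine-treated negative control wells and 100% = positive control rescue; higher means more ATP so stronger rescue from cytokine killing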
UPR CHOP act: apoptotic UPR (CHOP) activation; CHO-CHOP luciferase reporter, luminescence; percent of tunicamycin response over DMSO baseline; activation, % at 10 µM; hit rate 0.34% among 330,000; AID 449763;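 active = at 10 µM dose, activation of 40% or more, normalized to positive control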;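 also: 100% = tunicamycin at 10 µg/mL and 0% = DMSO alone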
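measured by = luciferase luminescence | assay system = CHO-CHOP cells, stable luciferase reporter of PERK-eIF2a-CHOP signalling | amount = 500 reporter cells seeded per well | timing = 6 h compound exposure at 37 °C after overnight seeding | controls = positive tunicamycin 10 µg/mL, negative DMSO alone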
Mdm2 MdmX PPI: human Mdm2/MdmX binding inhibition; O15151+Q00987; SaOS-2 split-luciferase Mdm2/MdmX complementation, luminescence; inhibition, % at 8 µM; hit rate 3% among 330,000;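 active = inhibition of at least 50% at 8 µM in the primary screen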
Target sequence (O15151 whole entry, looked up): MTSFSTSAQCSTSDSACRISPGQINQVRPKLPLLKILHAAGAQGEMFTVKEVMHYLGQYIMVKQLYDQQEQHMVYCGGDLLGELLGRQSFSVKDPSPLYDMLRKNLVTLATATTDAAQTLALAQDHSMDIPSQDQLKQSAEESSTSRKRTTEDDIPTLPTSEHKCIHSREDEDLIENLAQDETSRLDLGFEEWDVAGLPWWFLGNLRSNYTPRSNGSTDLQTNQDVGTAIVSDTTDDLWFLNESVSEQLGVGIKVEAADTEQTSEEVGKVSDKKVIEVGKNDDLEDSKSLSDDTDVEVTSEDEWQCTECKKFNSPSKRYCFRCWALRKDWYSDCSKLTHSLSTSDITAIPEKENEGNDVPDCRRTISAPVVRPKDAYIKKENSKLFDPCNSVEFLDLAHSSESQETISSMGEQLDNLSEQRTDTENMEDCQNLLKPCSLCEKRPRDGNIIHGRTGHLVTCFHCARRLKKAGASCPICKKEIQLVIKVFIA
Target sequence (Q00987 whole entry, looked up): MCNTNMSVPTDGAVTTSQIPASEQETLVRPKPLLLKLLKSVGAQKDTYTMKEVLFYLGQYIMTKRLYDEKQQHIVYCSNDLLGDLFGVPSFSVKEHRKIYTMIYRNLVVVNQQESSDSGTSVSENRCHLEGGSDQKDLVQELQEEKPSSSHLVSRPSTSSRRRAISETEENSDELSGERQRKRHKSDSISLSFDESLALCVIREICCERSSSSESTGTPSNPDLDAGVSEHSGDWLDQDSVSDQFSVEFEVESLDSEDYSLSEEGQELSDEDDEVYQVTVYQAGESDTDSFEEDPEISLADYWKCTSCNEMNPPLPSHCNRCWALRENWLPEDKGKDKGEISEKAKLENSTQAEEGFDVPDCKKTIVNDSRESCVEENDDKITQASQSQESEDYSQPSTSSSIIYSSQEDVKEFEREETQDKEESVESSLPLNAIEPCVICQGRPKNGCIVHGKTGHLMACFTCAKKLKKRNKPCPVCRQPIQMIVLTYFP
T cruzi inh: T. cruzi replication inhibition; T. cruzi beta-gal in NIH3T3, luminescence, 90 h; inhibition, % (test concentration not listed); hit rate 1.4% among 300,000; AID 1885;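 active = mean inhibition across valid replicates above about 55%, limit read from the data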;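 also: signal also drops with host cell toxicity which is not excluded here; 0% = plate median of DMSO wells and 100% = zero luminescence signal; higher percent means less beta-gal luminescence so fewer parasites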
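Assay system: NIH/3T3 fibroblasts plus reporter T. cruzi. Amount: NIH/3T3 cells, 5,000 per well. Buffer or medium: DMEM, 2% fetal bovine serum. Doses: compound pinned at 50 nL/well, DMSO. Schedule: ≥90 h infection period, 3 h prior cell attachment. Signal: luminescent β-galactosidase signal after 60 min lysis. Read-out: parasite load inhibition, %.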
CSC inhib: cancer stem cell inhibition | cancer stem cell-like cells viability, luminescence | inhibition, % at 7.5 µM | hit rate 1.1% among 300,000; in the data active = inhibition above about 75%; tested in HMLE shEcad cells
XBP1 UPR activ: adaptive UPR (XBP1) activation; AID 463104; hit rate 0.33% among 330,000; activation, % at 20 µM; CHO-XBP1 luciferase reporter, IRE1-XBP1 UPR activation, luminescence; percent of tunicamycin response, DMSO as zero;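 active = versus positive control, 20 µM dose yields 30% or more activation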;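 also: 100% = tunicamycin at 10 µg/mL and 0% = DMSO only wells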
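Assay system: CHO-XBP1 luciferase reporter cells; Schedule: 6 h treatment, 37 °C; Detection: glow luminescence from Steady-Glo reagent; Benchmarks: high control tunicamycin 10 µg/mL final, low control DMSO vehicle only.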
Mdm2-MdmX conf: confirmation of human Mdm2/MdmX interaction inhibitors. shares compounds with Mdm2 MdmX PPI. Mdm2-MdmX binding, luminescent assay. inhibition, % at 8 µM. hit rate 55% among 10,000; in the data active = inhibition above about 40%
FLuc counter: full-length luciferase inhibition in Mdm2/MdmX counter-screen; hit rate 77% among 6,200; AID 504607; shares compounds with Mdm2 MdmX PPI; inhibition, % at 8 µM; SaOS-2 full-length luciferase counterscreen, luminescence;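 active = mean inhibition at 8 µM reaching about 37%, which flags the compound as non-specific, limit read from the data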;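 also: p53-null SaOS-2 cells with luciferase driven by a doxycycline-inducible promoter; compound on cells about two nights before reading with doxycycline added after day one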
* hit, by the source's call; ? = inconclusive; / = not tested or not shown. Shown are actives, neighbours in structure and some others; about 5% of the full set was active somewhere.

SMILES	Beta apoptosis	UPR CHOP act	Mdm2 MdmX PPI	T cruzi inh	CSC inhib	XBP1 UPR activ	Mdm2-MdmX conf	others
Cc1cc(C)cc(N(CCC(=O)Nc2nnc(C3CC3)s2)S(=O)(=O)c2ccc(Cl)cc2)c1	-3	1	51*	1	23	-2	60*	FLuc counter=76*
COc1ccc(C(CCNCc2ccc(N(C)C)cc2)c2ccccc2OC)cc1 (stereo not drawn)	30	-1	54*	46	2	-3	29
CN[C@H]1CCc2cc(OC)c(OC)c(OC)c2-c2ccc(N(C)CC(OC)OC)c(=O)cc21	10	-2	71*	17	80*	8	49*	FLuc counter=66*
COc1ccc(-c2ncccc2O)cc1	-5	-1	4	-6	-11	-4	/
CCC(=O)OCC(=O)c1c(N)n(Cc2ccccc2)c(=O)n(C)c1=O	-8	1	2	-2	7	-2	/
CCCC[n+]1ccn(-c2nc3ccccc3nc2[N-]S(=O)(=O)c2ccc(Br)cc2)c1	-1	1	34	3	4	-4	/
Oc1ccccc1-c1nc(NCc2ccco2)c2ccccc2n1	36	2	3	37	14	4	/
CN1CCN(c2ncnc3scc(-c4ccccc4Cl)c23)CC1	-21	-2	70*	-16	-14	0	79*	FLuc counter=29
COc1ccc(CC(=O)NCc2n[nH]c(=S)n2-c2cccc(Cl)c2)cc1	4	-1	10	1	-2	0	/
CCCCOc1ccc(/C=N/NC(=S)Nc2cccc(C)c2C)cc1	-1	0	11	41	0	1	/
COCCN(C(=O)c1sc2ccccc2c1Cl)c1c(N)n(CC(C)C)c(=O)[nH]c1=O	-2	0	8	/	5	2	/
O=C(COC(=O)CNS(=O)(=O)c1c(F)cccc1F)NC(=O)NC1CCCCC1	-3	-1	7	/	-5	0	/
O[C@@H]1[C@@H](O)C=C2CCN3Cc4cc5c(cc4[C@H]1C23)OCO5 (stereo partly drawn)	36	-3	84*	/	6	0	76*	FLuc counter=101*
COc1ccccc1NC(c1cccnc1)c1ccc2cccnc2c1O (stereo not drawn)	14	5	13	40	40	5	/
CCN(CC)CC(O)Cn1c(C)c(-c2ccccc2)c2cc([N+](=O)[O-])ccc21 (stereo not drawn)	1	2	35	31	21	3	/
Cc1cc(OCC(=O)Nc2ccccc2N2CCOCC2)c(C(C)C)cc1Cl	0	0	9	/	32	-2	/
O=C(NCC1CCCO1)c1cccc2c1C(=O)c1ccc(N3CCC(Cc4ccccc4)CC3)cc1S2(=O)=O (stereo not drawn)	10	6	54*	/	/	4	19
O=C(Nc1ccccc1)c1nc[nH]c1C(=O)NCCCNC(=O)c1[nH]cnc1C(=O)Nc1ccccc1	3	1	39	/	-6	2	/
CC(=O)CSc1ccc(-c2nc3cc(C)c(C)cc3[nH]2)cn1	6	-9	68*	14	16	-13	67*	FLuc counter=66*
O=C1[C@@H]2Cc3c([nH]c4ccccc34)C(c3ccccc3)N2C(=O)CN1C1CCN(Cc2ccccc2)CC1 (stereo partly drawn)	12	0	63*	?	20	1	38	FLuc counter=92*
Cc1cc2cccc(C)c2nc1SCC(=O)NNC(=O)c1ccco1	-5	-1	-13	-14	-5	-3	/
COc1ccc([C@@H]2[C@@H]3C(=O)N(C(C)(C)C)C(=O)[C@@H]3[C@]3(Cc4ccc(Cl)cc4)C(=O)N(c4ccc(Br)cc4)C(=O)N23)cc1	7	0	74*	29	7	2	91*	FLuc counter=27
CC1CCCCN1S(=O)(=O)c1ccc(S(=O)(=O)N2CCN(c3ccccc3)CC2)cc1 (stereo not drawn)	-1	7	57*	5	3	7	-11
N#Cc1cnn2c(-c3ccc(Cl)cc3Cl)ccnc12	/	0	-2	2	-19	1	/
C=CC[C@@H](CC(=O)N[C@H](CO)Cc1ccccc1)C(=O)N[C@H](COC(=O)[C@@H](CC=C)Cc1ccc(F)cc1)C(C)(C)C	1	-1	37	/	5	-3	/
Cn1c(=O)n(Cc2ccccc2)c(=O)c2c1nc1n2CCCN1C1CCCCC1	-8	1	46	28	24	6	/
